High-throughput results (PubChem BioAssay)
Jurkat NFkB inh: lowers PMA/ionomycin-induced NF-kB signal in Jurkat cells; PMA/ionomycin-induced NF-kB luciferase reporter, luminescence; inhibition, % at 4 µM; 330,000 tested, 0.53% active; in the data active means inhibition above about 50%
CHOP UPR activ: activators of apoptotic arm of unfolded protein response (CHOP) | CHO-CHOP luciferase reporter, UPR activation, luminescence; percent of tunicamycin response over DMSO baseline | activation, % at 10 µM | 330,000 tested, 0.34% active;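 active means at 10 µM dose, activation of 40% or more, normalized to positive control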
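System: CHO-CHOP luciferase reporter cell line; amount: 500 cells/well; buffer or medium: F12 medium containing 10% fetal bovine serum; incubation: 6 h compound exposure at 37 °C after overnight seeding; measured by: luciferase luminescence after 10 min with Steady-Glo reagent; evaluation: % reporter activation, DMSO baseline versus tunicamycin full activation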
UPR XBP1 act: adaptive UPR (XBP1) activation. AID 463104. activation, % at 20 µM. CHO-XBP1 luciferase reporter, IRE1-XBP1 UPR activation, luminescence; percent of tunicamycin response, DMSO as zero. 330,000 tested, 0.33% active;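 active means versus positive control, 20 µM dose yields 30% or more activation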
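Test system: CHO-XBP1 luciferase reporter cells | Buffer or medium: Serum-containing F12 medium, 10% FBS | Schedule: 6 h compound exposure at 37 °C, 5% CO2 | Detection: Steady-Glo luciferase glow luminescence, 10 min after reagent addition | Read-out basis: Activation, % of tunicamycin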
697 NFkB inh: lowers PMA/ionomycin-induced NF-kB signal in 697 B cells. AID 435022. inhibition, % at 4 µM. 330,000 tested, 0.33% active. 697 B-cell NF-kB luciferase reporter, 16 h; in the data active means inhibition above about 35%
CHOP inhibitor: blocks CHOP induction under ER stress; CHO-K1 CHOP-promoter luciferase, tunicamycin-induced, 15-18 h; inhibition, % at 10 µM; 220,000 tested, 3.8% active; AID 2732;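 active means compounds that reduced the stress-induced luciferase reporter signal by more than about 70% of percent inhibition, limit read from the data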
Numbers stand for hits; 0 = inactive; - = no result shown. The entries come from a sample that favours hits as a whole.

SMILES	Jurkat NFkB inh	CHOP UPR activ	UPR XBP1 act	697 NFkB inh	CHOP inhibitor
COC(=O)c1ccc(NC(=O)CCN2C(=O)NC(C)(C)C2=O)cc1	0	0	0	0	-
CCC(=O)Nc1cc2nn(-c3ccccc3)nc2cc1Cl	0	0	0	0	79.0
Cc1nnc(NC(=O)c2nc(S(=O)(=O)Cc3ccccc3C)ncc2Cl)s1	0	0	0	0	-
O=C1c2ccccc2C(=Nc2ccccc2)C1c1cccc(Br)c1 (centres undefined)	0	0	0	0	72
Cc1nn(C)c(C)c1S(=O)(=O)N1CCC(CO)(CC2CCCCO2)CC1 (centres undefined)	0	0	0	0	0
CCCC(=O)Nc1nc2ccc(OC)cc2s1	0	0	0	0	0
CN1CCN(C(=O)c2ccc(-c3cccs3)s2)CC1	0	0	0	0	0
OC1(c2nc3ccccc3[nH]2)CCCCC1	0	0	0	0	-
Cc1cc(NC(=O)COC(=O)C2CC(=O)N(c3cccc(Cl)c3)C2)no1 (centres undefined)	0	0	0	0	-
CC(C)(C)c1ccc(S(=O)(=O)NCC(=O)Nc2ccc(-c3nc4ccccc4s3)cc2)cc1	0	0	0	0	96
CN(CCOCCOc1ccc2ccccc2c1)Cc1ccccc1	0	0	0	0	71.4
CC12CCC(=O)N1C(C(=O)NNC(=O)c1ccc(F)cc1)CS2 (centres undefined)	0	0	0	0	-
CC(C)(C)c1ccc(C(=O)NNc2ncccc2-n2cccc2)cc1	0	0	0	0	0
O=C(CCCCl)NC(=S)Nc1cc(C(F)(F)F)ccc1N1CCOCC1	0	0	0	0	81
O=S1(=O)CCN(C(CCO)c2cccc(C(F)(F)F)c2)CC1 (centres undefined)	0	0	0	0	0
CCCNc1ncnc2c1cnn2-c1ccc(OC)cc1	-	-	-	-	0
Cc1ccc(S(=O)(=O)N2CCC(C(=O)OCC(=O)N(Cc3ccccc3)C(C)(C)C)CC2)cc1C	0	0	0	0	-
O=c1cc(O)c2c(=O)n(C3CCCCC3)c3ccccc3c2o1	0	0	0	0	72
Cc1ccc(N/N=C2\CC(=O)c3ccccc32)cc1Cl	0	49	96	0	0
CC(C)(OC(=O)c1ccc(F)cc1)c1cc2ccccc2c(=O)o1	0	0	0	0	-
CC1=NOC(=O)/C1=C\c1ccc(-c2ccc(Br)cc2C(=O)O)o1	0	0	0	0	0
COc1ccc(OC)c(NC(=O)Nc2ccc(Cl)cc2)c1	0	0	0	0	0
Clc1ccc(/C=N/NC(=Nc2ccccc2)c2ccccn2)c(Cl)c1	0	0	0	0	81
O=C(NCc1ccccc1F)C1CCCN1S(=O)(=O)c1ccc(Cl)cc1 (centres undefined)	0	0	0	0	-
CC(C)(C)C(=O)C(Cl)C(=O)Nc1ccccc1 (centres undefined)	0	0	54	0	80
SMILES	Jurkat NFkB inh	CHOP UPR activ	UPR XBP1 act	697 NFkB inh	CHOP inhibitor
CC(C)c1ccc(CNc2ccc([N+](=O)[O-])cn2)cc1	0	0	0	0	83
c1ccc(CCNc2ncnc3c2nnn3Cc2ccccc2)cc1	0	0	0	0	89
O=C(CSc1nnc(C23CC4CC(CC(C4)C2)C3)o1)Nc1ccc(N2CCOCC2)c(Cl)c1	0	0	0	0	75.6
CCOc1ccccc1C1C(C#N)=C(SCC(=O)OC)NC(=O)C1C(=O)OC (centres undefined)	0	0	0	0	79.9
O=C(N/N=C\c1ccccn1)C1COc2cc3ccccc3cc2O1 (centres undefined)	0	0	0	0	72
COc1cccc(OCCCOc2ccccc2C(C)C)c1	0	0	0	0	71.1
O=C(CCCSc1nc2ccccc2c(=O)[nH]1)c1ccc(F)cc1	0	0	0	0	79
COc1cc2c(cc1NC(=O)CCC(=O)O)oc1ccccc12	0	0	0	0	-
O=C(Nc1ccc2c(c1)OCCO2)c1cc2sccc2n1Cc1ccccc1	0	0	0	0	0
CCc1cc2c(=O)[nH]c(N3CCCC3)nc2s1	0	0	0	0	0
CCOC(=O)/C(N=Nc1ccc(Cl)cc1)=C(/O)c1ccc([N+](=O)[O-])cc1	0	0	0	0	86.3
Cc1ccc(Cn2c(SCC(=O)N(C)C3CCS(=O)(=O)C3)nc3ccccc3c2=O)cc1 (centres undefined)	0	0	0	0	-
Cc1cccc(NS(=O)(=O)c2cc(NC(=O)CC(=O)c3ccc([N+](=O)[O-])cc3)ccc2C)c1	-	-	-	-	93
Cc1nc2c(ncn2-c2ccccc2)c(=O)n1NC(=O)CN1CCN(C)CC1	0	0	0	0	0
O=C1CC(c2ccccc2)CC(O)=C1C=Nc1ccccc1 (centres undefined)	0	0	0	0	0
CCn1c(C)cc(/C=C2/NC(=O)N(CC(=O)Nc3cccc(C)c3)C2=O)c1C	-	-	-	-	0
CCCOc1ccc(NC(=O)CC2C(=O)N(CC)C(=S)N2CCCN2CCN(Cc3ccccc3)CC2)cc1 (centres undefined)	0	0	0	0	92
CCOC(=O)C1(C)Oc2ccccc2C(C(=O)OC)=C1C(=O)OC (centres undefined)	-	0	0	0	-
C/C(=N\Nc1nc(C(C)(C)C)cs1)c1ccc(O)cc1	0	0	0	0	-
O=C1CC(O)(C(F)(F)F)Oc2c1ccc1ccccc21 (centres undefined)	0	0	0	0	89.4
CC(C)(C)OC(=O)N1CCC[C@H]1c1nnc(SCC(=O)Nc2ccc(Br)cc2)o1	0	0	0	0	0
CC1(C)Cc2c(sc3nc(=S)[nH]c(N)c23)CO1	0	0	0	0	-
O=C(CSc1nnc(-c2ccc(OC(F)F)cc2)o1)NC(=O)NCc1ccco1	0	0	0	0	0
COc1ccc(-c2noc(-c3ccc4c(c3)OCO4)n2)cc1	0	0	0	0	0
COc1ccc(-c2cc(-c3c(O)c(OC)c4occc4c3OC)[nH]n2)cc1	0	0	0	0	86
SMILES	Jurkat NFkB inh	CHOP UPR activ	UPR XBP1 act	697 NFkB inh	CHOP inhibitor
COc1ccc(OC)c(NC(=O)CSc2nc3ccccc3c3nc4ccccc4n23)c1	-	-	-	-	78.2
CCOc1ccc(NC(=O)/C(C#N)=C/c2ccc(N3CCCC3)c(C)c2)cc1	-	-	-	-	101
Cc1ccc(/C=C/c2ccc(=O)n(Cc3ccc(F)cc3)n2)cc1	0	0	0	0	79
Cc1cc(C)cc(NC(=O)N2CCC(c3nc4ccccc4o3)CC2)c1	0	0	0	0	74
O=C(C1CC=CCC1)N1CCN(S(=O)(=O)c2ccc(F)cc2)CC1 (centres undefined)	0	0	0	0	-
Cc1ccc(/C=N/Nc2nc(C(C)(C)C)cs2)o1	0	0	0	0	0
COC(=O)C1=C(C)N=c2s/c(=C3\C(=O)Nc4ccccc43)c(=O)n2C1c1ccccc1 (centres undefined)	0	0	0	0	78.8
